From ChEMBL document CHEMBL4680175, “Sulfonamide-based ring-fused analogues for CAN508 as novel carbonic anhydrase inhibitors endowed with antitumor activity: Design, synthesis, and in vitro biological evaluation” (Eur J Med Chem, 2020)
The source made the active and inactive calls. The calls are words filed in the database; no cut-off is given here.

Columns and labels:
[1] = molecular target: Carbonic anhydrase 1 (Homo sapiens, UniProt P00915); test: Inhibition of recombinant human carbonic anhydrase 1 preincubated with enzyme for 15 mins by phenol red dye based stopped flow CO2 hydrase assay
Chain of Carbonic anhydrase 1 (P00915 whole entry): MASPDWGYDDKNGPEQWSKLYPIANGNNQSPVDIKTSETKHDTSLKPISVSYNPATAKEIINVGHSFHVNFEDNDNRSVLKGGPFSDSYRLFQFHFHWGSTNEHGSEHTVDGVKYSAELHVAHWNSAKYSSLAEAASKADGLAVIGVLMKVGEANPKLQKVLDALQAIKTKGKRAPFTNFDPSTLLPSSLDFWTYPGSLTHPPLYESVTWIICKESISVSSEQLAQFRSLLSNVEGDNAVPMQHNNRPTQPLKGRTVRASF

[2] = molecular target: Carbonic anhydrase 2 (Homo sapiens, UniProt P00918); test: Inhibition of recombinant human carbonic anhydrase 2 preincubated with enzyme for 15 mins by phenol red dye based stopped flow CO2 hydrase assay
[3] = molecular target: Carbonic anhydrase 9 (Homo sapiens, UniProt Q16790); test: Inhibition of recombinant human carbonic anhydrase 9 preincubated with enzyme for 15 mins by phenol red dye based stopped flow CO2 hydrase assay
[4] = molecular target: Cyclin-dependent kinase 2/cyclin E1 (Homo sapiens, UniProt P24941); test: Inhibition of CDK2/cyclin E (unknown origin) expressed in baculovirus infected Sf21 insect cells using histone H1 as substrate in presence of [gamma33P]ATP
[5] = molecular target: CDK9/cyclin T1 (Homo sapiens, UniProt P50750); test: Inhibition of human full-length N-terminal GST/His6-tagged CDK9 (1 to 372 residues)/His6-tagged Cyclin-T1 (1 to 726 residues) expressed in sf9 cells using (YSPTSPS)2KK peptide as substrate in presence of [gamma33P]ATP
Chain of CDK9/cyclin T1 (O60563 whole entry, the tested form may be a part): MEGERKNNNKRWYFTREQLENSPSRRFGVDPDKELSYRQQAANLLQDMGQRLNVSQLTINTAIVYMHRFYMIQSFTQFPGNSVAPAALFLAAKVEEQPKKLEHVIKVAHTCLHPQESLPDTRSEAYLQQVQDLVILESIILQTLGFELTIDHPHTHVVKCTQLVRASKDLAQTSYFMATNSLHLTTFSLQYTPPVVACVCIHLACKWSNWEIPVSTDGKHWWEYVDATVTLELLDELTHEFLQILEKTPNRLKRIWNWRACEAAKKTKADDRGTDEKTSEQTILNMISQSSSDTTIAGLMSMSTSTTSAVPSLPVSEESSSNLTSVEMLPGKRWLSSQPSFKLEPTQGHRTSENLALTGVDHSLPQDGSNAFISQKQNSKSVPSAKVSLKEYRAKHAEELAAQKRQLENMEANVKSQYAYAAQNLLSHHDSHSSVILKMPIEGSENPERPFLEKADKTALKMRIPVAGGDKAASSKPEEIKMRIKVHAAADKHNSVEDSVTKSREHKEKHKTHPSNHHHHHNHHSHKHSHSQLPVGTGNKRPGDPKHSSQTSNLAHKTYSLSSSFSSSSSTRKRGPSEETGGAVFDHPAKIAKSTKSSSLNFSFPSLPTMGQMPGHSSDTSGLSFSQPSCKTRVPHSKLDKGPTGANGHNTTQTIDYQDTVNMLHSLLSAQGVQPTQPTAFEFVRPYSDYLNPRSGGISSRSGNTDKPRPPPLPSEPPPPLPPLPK
Chain of CDK9/cyclin T1 (P50750 whole entry, the tested form may be a part): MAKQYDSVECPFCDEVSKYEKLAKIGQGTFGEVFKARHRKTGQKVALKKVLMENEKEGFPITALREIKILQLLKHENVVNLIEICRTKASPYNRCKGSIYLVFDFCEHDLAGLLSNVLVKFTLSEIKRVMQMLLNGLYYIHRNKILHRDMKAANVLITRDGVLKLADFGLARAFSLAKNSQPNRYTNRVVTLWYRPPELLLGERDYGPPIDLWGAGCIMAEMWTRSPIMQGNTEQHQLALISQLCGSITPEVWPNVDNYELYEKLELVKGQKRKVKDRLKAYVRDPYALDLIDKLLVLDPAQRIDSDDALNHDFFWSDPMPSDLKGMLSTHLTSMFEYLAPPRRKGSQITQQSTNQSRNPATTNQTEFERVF

[6] = molecular target: Carbonic anhydrase 12 (Homo sapiens, UniProt O43570); test: Inhibition of recombinant human carbonic anhydrase 12 preincubated with enzyme for 15 mins by phenol red dye based stopped flow CO2 hydrase assay
Chain of Carbonic anhydrase 12 (O43570 whole entry): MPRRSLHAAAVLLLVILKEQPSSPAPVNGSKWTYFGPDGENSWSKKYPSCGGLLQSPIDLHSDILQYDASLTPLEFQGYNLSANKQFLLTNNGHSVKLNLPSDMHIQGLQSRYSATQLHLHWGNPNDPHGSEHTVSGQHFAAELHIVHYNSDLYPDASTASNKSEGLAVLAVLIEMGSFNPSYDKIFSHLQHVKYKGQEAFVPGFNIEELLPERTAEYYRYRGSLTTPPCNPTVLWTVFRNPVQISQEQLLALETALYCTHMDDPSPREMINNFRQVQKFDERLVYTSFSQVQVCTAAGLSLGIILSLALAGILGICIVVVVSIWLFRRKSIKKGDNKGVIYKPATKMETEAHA

[7] = test system: SK-OV-3; test: Antitumor activity against human SK-OV-3 cells assessed as cell growth inhibition at 10 uM incubated for 48 hrs by sulforhodamine B assay; format: functional; conditions: read-out: GI
Method in brief: (§1)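 NCI Drug Evaluation Branch protocol: primary single-dose screen at 10 μM across a 57-line human cancer panel. Drug exposure is 48 h. Cell growth and viability are read by sulforhodamine B assay. Data are given as a mean graph of percent growth of treated cells and reported as percentage growth inhibition (GI%).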

[8] = test system: UO-31; test: Antitumor activity against human UO-31 cells assessed as cell growth inhibition at 10 uM incubated for 48 hrs by sulforhodamine B assay; format: functional; conditions: read-out: GI
Method in brief: (§2)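 NCI one-dose screen: 57-cell-line panel exposed at 10 μM for 48 h, Drug Evaluation Branch protocol. Growth and viability read by sulforhodamine B; data given as percent growth inhibition from the mean-graph of percent growth of treated cells.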

[9] = test system: A498; test: Antitumor activity against human A498 cells assessed as cell growth inhibition at 10 uM incubated for 48 hrs by sulforhodamine B assay; format: functional; conditions: read-out: GI; method in brief: as §1
[10] = test system: NCI/ADR-RES; test: Antitumor activity against human NCI/ADR-RES cells assessed as cell growth inhibition at 10 uM incubated for 48 hrs by sulforhodamine B assay; format: functional, cell-based; method in brief: as §1
[11] = test system: Hs-578T; test: Antitumor activity against human HS 578T cells assessed as cell growth inhibition at 10 uM incubated for 48 hrs by sulforhodamine B assay; format: functional; conditions: read-out: GI; method in brief: as §1
[12] = test system: IGROV-1; test: Antitumor activity against human IGROV1 cells assessed as cell growth inhibition at 10 uM incubated for 48 hrs by sulforhodamine B assay; format: functional; conditions: read-out: GI; method in brief: as §1
[13] = test system: NCI-H460; test: Antitumor activity against human NCI-H460 cells assessed as cell growth inhibition at 10 uM incubated for 48 hrs by sulforhodamine B assay; format: functional; conditions: read-out: GI; method in brief: as §1
[14] = test system: ACHN; test: Antitumor activity against human ACHN cells assessed as cell growth inhibition at 10 uM incubated for 48 hrs by sulforhodamine B assay; format: functional; conditions: read-out: GI; method in brief: as §1
[15] = test system: TK-10; test: Antitumor activity against human TK-10 cells assessed as cell growth inhibition at 10 uM incubated for 48 hrs by sulforhodamine B assay; format: functional; conditions: read-out: GI; method in brief: as §2
[16] = test system: BT-549; test: Antitumor activity against human BT-549 cells assessed as cell growth inhibition at 10 uM incubated for 48 hrs by sulforhodamine B assay; format: functional; conditions: read-out: GI; method in brief: as §1
[17] = test system: CAKI-1; test: Antitumor activity against human CAKI-1 cells assessed as cell growth inhibition at 10 uM incubated for 48 hrs by sulforhodamine B assay; format: functional; conditions: read-out: GI; method in brief: as §1
[18] = test system: SR; test: Antitumor activity against human SR cells assessed as cell growth inhibition at 10 uM incubated for 48 hrs by sulforhodamine B assay; format: functional; conditions: read-out: GI; method in brief: as §2
[19] = test system: RXF 393; test: Antitumor activity against human RXF 393 cells assessed as cell growth inhibition at 10 uM incubated for 48 hrs by sulforhodamine B assay; format: functional; conditions: read-out: GI; method in brief: as §1
[20] = test system: LOX IMVI; test: Antitumor activity against human LOX IMVI cells assessed as cell growth inhibition at 10 uM incubated for 48 hrs by sulforhodamine B assay; format: functional; conditions: read-out: GI; method in brief: as §1
[21] = test system: SNB-75; test: Antitumor activity against human SNB-75 cells assessed as cell growth inhibition at 10 uM incubated for 48 hrs by sulforhodamine B assay; format: functional; conditions: read-out: GI; method in brief: as §2
[22] = test system: M14; test: Antitumor activity against human M14 cells assessed as cell growth inhibition at 10 uM incubated for 48 hrs by sulforhodamine B assay; format: functional; conditions: read-out: GI; method in brief: as §1
[23] = test system: NCI-H522; test: Antitumor activity against human NCI-H522 cells assessed as cell growth inhibition at 10 uM incubated for 48 hrs by sulforhodamine B assay; format: functional; conditions: read-out: GI; method in brief: as §1
[24] = test system: NCI-H322M; test: Antitumor activity against human NCI-H322M cells assessed as cell growth inhibition at 10 uM incubated for 48 hrs by sulforhodamine B assay; format: functional; conditions: read-out: GI; method in brief: as §1
[25] = test system: 786-0; test: Antitumor activity against human 786-0 cells assessed as cell growth inhibition at 10 uM incubated for 48 hrs by sulforhodamine B assay; format: functional; conditions: read-out: GI; method in brief: as §1

| SMILES | Ki [1] [nM] | Ki [2] [nM] | Ki [3] [nM] | IC50 [4] [µM] | IC50 [5] [µM] | Ki [6] [nM] | also measured |
| --- | --- | --- | --- | --- | --- | --- | --- |
| Cc1ccc(-c2ccnc3c(/N=N/c4ccc(S(N)(=O)=O)cc4)c(N)nn23)cc1 | 1330 | 6.2 | 45.7 | > 12.5 | > 12.5 | 60.7 | – |
| Nc1nn2c(-c3ccccc3)ccnc2c1/N=N/c1ccc(S(N)(=O)=O)cc1 | 458 | 27.6 | 31.8 | > 12.5 | > 12.5 | 25.4 | – |

Second part, led by results:

| Ki [1] [nM] | Ki [2] [nM] | Ki [3] [nM] | IC50 [4] [µM] | IC50 [5] [µM] | Ki [6] [nM] | SMILES | also measured |
| --- | --- | --- | --- | --- | --- | --- | --- |
| 442 | 5.5 | 29.3 | > 12.5 | > 12.5 | 88.6 | COc1ccc(-c2ccnc3c(/N=N/c4ccc(S(N)(=O)=O)cc4)c(N)nn23)cc1 | – |
| 651 | 22.1 | 16.6 | > 12.5 | > 12.5 | 36.5 | Nc1nn2cc(-c3ccc(Cl)cc3)[nH]c2c1/N=N/c1ccc(S(N)(=O)=O)cc1 | inhibition of growth at 10 µM [7]: 21%; inhibition of growth at 10 µM [8]: 22%; inhibition of growth at 10 µM [9]: 65%; Activity [10]: inactive; inhibition of growth at 10 µM [11]: 21%; inhibition of growth at 10 µM [12]: 21%; inhibition of growth at 10 µM [13]: 25%; inhibition of growth at 10 µM [14]: 29%; inhibition of growth at 10 µM [15]: 27%; inhibition of growth at 10 µM [16]: 34%; inhibition of growth at 10 µM [17]: 35%; inhibition of growth at 10 µM [18]: 28%; inhibition of growth at 10 µM [19]: 29%; inhibition of growth at 10 µM [20]: 21%; inhibition of growth at 10 µM [21]: 23%; inhibition of growth at 10 µM [22]: 21%; inhibition of growth at 10 µM [23]: 30%; inhibition of growth at 10 µM [24]: 25%; inhibition of growth at 10 µM [25]: 28% |
| 271 | 38.1 | 22 | 41.7 | > 12.5 | 10.1 | Nc1n[nH]c(N)c1/N=N/c1ccc(S(N)(=O)=O)cc1 | – |
